The source made the active and inactive calls. The rule behind the calls is not given here.
How the values were obtained:
Aurora kinase B [1] = biological target: T1, Aurora kinase B (Homo sapiens, UniProt Q96GD4); settings: NCI-H1229
[2] = Volume of distribution in CD1 (ICR) mouse at 3 mg/kg, iv; assay type: ADME, organism-based; design: dose 3 mg/kg, route intravenous; settings: in vivo
[3] = Clearance in CD1 (ICR) mouse at 3 mg/kg, iv; assay type: ADME, organism-based; design: dose 3 mg/kg, route intravenous; settings: in vivo
[4] = Oral bioavailability in CD1 (ICR) mouse at 10 mg/kg; assay type: ADME, organism-based; settings: in vivo
Aurora kinase B [5] = biological target: T1, Aurora kinase B; experiment: Inhibition of Aurora B using 1 mM ATP by HTRF assay
Mus musculus [6] = experiment: In vivo inhibition of KDR in po dosed mouse assessed as estradiol-induced uterine edema; assay type: functional
[7] = AUC in CD1 (ICR) mouse at 10 mg/kg, po; assay type: ADME, organism-based; design: dose 10 mg/kg, route oral; settings: plasma
Cytochrome P450 3A4 [8] = biological target: T2, Cytochrome P450 3A4 (Homo sapiens, UniProt P08684); experiment: Inhibition of CYP3A4 up to 10 uM; assay type: ADME
T2 sequence (P08684 whole entry): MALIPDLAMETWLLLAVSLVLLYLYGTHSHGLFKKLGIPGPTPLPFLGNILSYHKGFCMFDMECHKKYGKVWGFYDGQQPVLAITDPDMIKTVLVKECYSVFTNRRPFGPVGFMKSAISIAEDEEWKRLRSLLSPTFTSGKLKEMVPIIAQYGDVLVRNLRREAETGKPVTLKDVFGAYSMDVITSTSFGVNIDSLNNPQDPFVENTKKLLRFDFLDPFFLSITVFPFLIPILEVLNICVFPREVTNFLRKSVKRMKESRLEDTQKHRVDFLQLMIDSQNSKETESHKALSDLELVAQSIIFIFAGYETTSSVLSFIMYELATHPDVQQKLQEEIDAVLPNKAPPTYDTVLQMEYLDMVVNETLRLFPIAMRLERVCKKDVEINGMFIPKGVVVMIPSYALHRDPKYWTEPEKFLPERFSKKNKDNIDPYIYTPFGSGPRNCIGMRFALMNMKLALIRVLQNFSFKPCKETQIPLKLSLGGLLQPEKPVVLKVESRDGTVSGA

[9] = Half life in CD1 (ICR) mouse at 3 mg/kg, iv; assay type: ADME, organism-based; design: dose 3 mg/kg, route intravenous; settings: in vivo
HT-1080 = experiment: Antitumor activity against human HT1080 cells xenografted in mouse assessed as tumor growth inhibition at 10 mg/kg, po qd; assay type: functional; settings: read-out: GI
[10] = biological target: T3, Vascular endothelial growth factor receptor 2 (Homo sapiens, UniProt P35968); experiment: Inhibition of KDR using 1 mM ATP by HTRF assay
T3 sequence (P35968 whole entry): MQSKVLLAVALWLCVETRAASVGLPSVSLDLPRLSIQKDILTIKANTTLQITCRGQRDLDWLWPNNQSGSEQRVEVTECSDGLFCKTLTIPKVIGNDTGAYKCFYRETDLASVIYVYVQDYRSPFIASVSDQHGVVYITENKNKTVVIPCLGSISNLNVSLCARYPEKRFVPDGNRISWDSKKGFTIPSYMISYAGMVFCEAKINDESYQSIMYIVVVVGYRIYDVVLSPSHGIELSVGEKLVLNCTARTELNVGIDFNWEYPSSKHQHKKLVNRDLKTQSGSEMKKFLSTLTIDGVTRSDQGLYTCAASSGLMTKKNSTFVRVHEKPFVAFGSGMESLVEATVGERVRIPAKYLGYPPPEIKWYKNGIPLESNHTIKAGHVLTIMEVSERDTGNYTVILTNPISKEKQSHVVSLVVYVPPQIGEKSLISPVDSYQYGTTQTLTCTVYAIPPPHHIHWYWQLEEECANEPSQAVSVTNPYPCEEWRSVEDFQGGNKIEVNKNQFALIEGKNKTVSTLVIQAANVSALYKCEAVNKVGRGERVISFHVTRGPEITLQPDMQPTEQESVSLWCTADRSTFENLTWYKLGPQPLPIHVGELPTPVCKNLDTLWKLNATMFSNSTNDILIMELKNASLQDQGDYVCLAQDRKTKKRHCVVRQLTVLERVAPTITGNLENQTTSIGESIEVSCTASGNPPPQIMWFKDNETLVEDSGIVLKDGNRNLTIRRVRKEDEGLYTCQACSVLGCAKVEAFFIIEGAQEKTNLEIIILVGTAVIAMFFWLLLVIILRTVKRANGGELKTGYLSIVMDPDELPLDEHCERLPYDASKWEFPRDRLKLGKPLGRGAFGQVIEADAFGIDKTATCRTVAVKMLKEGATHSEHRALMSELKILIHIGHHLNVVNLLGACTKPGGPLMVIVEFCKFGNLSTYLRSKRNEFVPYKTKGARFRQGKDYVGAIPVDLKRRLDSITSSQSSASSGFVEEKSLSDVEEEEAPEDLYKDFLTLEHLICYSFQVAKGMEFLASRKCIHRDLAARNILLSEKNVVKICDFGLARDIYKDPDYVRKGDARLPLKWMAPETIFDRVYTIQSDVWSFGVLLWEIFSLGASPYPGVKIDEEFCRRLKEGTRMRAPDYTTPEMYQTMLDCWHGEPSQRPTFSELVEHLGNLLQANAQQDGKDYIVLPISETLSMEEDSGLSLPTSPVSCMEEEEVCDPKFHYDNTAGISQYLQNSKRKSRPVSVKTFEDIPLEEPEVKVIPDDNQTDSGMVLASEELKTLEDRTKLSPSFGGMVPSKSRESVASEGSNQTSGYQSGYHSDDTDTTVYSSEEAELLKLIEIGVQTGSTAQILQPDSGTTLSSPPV

[11] = biological target: T3, Vascular endothelial growth factor receptor 2; experiment: Inhibition of human KDR phosphorylation expressed in mouse NIH3T3 cells; assay type: cell-based
Cytochrome P450 3A4 [12] = biological target: T2, Cytochrome P450 3A4; experiment: Inhibition of CYP3A4 preincubated for 15 mins; assay type: ADME
Cytochrome P450 3A4 [13] = biological target: T2, Cytochrome P450 3A4; experiment: Inhibition of CYP3A4; assay type: ADME
Mus musculus [14] = experiment: In vivo inhibition of KDR in mouse assessed as estradiol-induced uterine edema up to 30 mg/kg, po; assay type: functional, organism-based; design: dose 30 mg/kg
Method in brief: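 Estradiol-induced uterine edema model in mice, a readout of acute in vivo KDR activity. Compound is given orally and ED50 is reported in mg/kg po. Procedure follows the cited reference.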

T1 sequence (Q96GD4 whole entry): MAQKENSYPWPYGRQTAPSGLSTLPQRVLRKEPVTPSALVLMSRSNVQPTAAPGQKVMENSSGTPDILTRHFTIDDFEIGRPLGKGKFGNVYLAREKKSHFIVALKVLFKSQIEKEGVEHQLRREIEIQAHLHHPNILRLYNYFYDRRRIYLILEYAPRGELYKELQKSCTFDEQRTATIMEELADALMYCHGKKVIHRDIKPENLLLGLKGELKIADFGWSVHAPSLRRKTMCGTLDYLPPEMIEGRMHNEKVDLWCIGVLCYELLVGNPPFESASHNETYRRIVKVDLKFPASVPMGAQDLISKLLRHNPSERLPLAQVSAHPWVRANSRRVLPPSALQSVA

Structure (SMILES)	EC15 (Aurora kinase B [1]) [nM]	IC50 (Aurora kinase B [5]) [nM]	IC50 [10] [nM]	ED50 (Mus musculus [6]) [mg/kg]	also measured
CCCn1cc(-c2cnc(N)c3c(-c4ccc(NC(=O)Nc5cccc(F)c5)cc4)csc23)cn1	4	31	–	1.5	Vd [2]: 1.2 L/kg; clearance [3]: 16.7 mL/min/kg; bioavailability [4]: 52%; AUC [7]: 5260 ng·h/mL; inhibition (INH) (Cytochrome P450 3A4 [8]): < 20%; half-life [9]: 0.8 h; inhibition in vivo at 10 mg/kg (HT-1080): > 70%
COc1ccc(NC(=O)Nc2ccc(-c3csc4c(-c5cnn(C)c5)cnc(N)c34)cc2)cc1	57	114	6	1.3	Vd [2]: 1.5 L/kg; clearance [3]: 15 mL/min/kg; bioavailability [4]: 44%; AUC [7]: 5220 ng·h/mL; inhibition (INH) (Cytochrome P450 3A4 [8]): < 20%; half-life [9]: 1.3 h
Cc1cccc(NC(=O)Nc2ccc(-c3csc4c(-c5ccoc5)cnc(N)c34)cc2)c1	> 300	100	8	–	IC50 [11]: 14 nM
Cc1cccc(NC(=O)Nc2ccc(-c3csc4c(-c5cnn(C)c5)cnc(N)c34)cc2)c1	55	–	–	1	Vd [2]: 2.3 L/kg; clearance [3]: 18.3 mL/min/kg; bioavailability [4]: 59%; AUC [7]: 5640 ng·h/mL; half-life [9]: 1.5 h; inhibition in vivo at 10 mg/kg (HT-1080): > 70%
CC(C)CCn1cc(-c2cnc(N)c3c(-c4ccc(NC(=O)Nc5cccc(F)c5)cc4)csc23)cn1	–	529	25	–	–
Cc1cccc(NC(=O)Nc2ccc(-c3csc4c(-c5ccsc5)cnc(N)c34)cc2)c1	> 300	179	9	–	IC50 [11]: 31 nM
Cc1ccc(NC(=O)Nc2ccc(-c3csc4c(-c5cnn(C)c5)cnc(N)c34)cc2)cc1	64	50	–	1	–
Cc1cccc(NC(=O)Nc2ccc(-c3csc4c(-c5cc[nH]n5)cnc(N)c34)cc2)c1	161	66	6	–	IC50 [11]: 3 nM
CC(C)Cn1cc(-c2cnc(N)c3c(-c4ccc(NC(=O)Nc5cccc(F)c5)cc4)csc23)cn1	355	177	25	1.1	–
Cc1cccc(NC(=O)Nc2ccc(-c3csc4c(-c5ccccc5)cnc(N)c34)cc2)c1	–	3280	–	–	–
Cn1cc(-c2cnc(N)c3c(-c4ccc(NC(=O)Nc5cccc(Cl)c5)cc4)csc23)cn1	18	70	7	2	–
Cn1cc(-c2cnc(N)c3c(-c4ccc(NC(=O)Nc5ccc(Cl)cc5)cc4)csc23)cn1	27	48	8	0.3	–
Cc1cccc(NC(=O)Nc2ccc(-c3csc4c(-c5cc[nH]c5)cnc(N)c34)cc2)c1	389	68	4	–	IC50 [11]: 1 nM
Cc1cccc(NC(=O)Nc2ccc(-c3csc4ccnc(N)c34)cc2)c1	4140	–	–	–	Vd [2]: 1.7 L/kg; clearance [3]: 66.7 mL/min/kg; bioavailability [4]: 18%; AUC [7]: 450 ng·h/mL; half-life [9]: 0.3 h; Activity (Mus musculus [14]): inactive
COc1ccccc1NC(=O)Nc1ccc(-c2csc3c(-c4cnn(C)c4)cnc(N)c23)cc1	> 100	52	6	8	–
CNC(=O)/C=C/c1cnc(N)c2c(-c3ccc(NC(=O)Nc4cccc(C)c4)cc3)csc12	87	80	6	–	IC50 [11]: 22 nM

Now from value to compound, other results behind:

EC15 (Aurora kinase B [1]) [nM]	IC50 (Aurora kinase B [5]) [nM]	IC50 [10] [nM]	Structure (SMILES)	ED50 (Mus musculus [6]) [mg/kg]	also measured
9	6	3	Cn1cc(-c2cnc(N)c3c(-c4ccc(NC(=O)Nc5ccccc5)cc4)csc23)cn1	0.3	–
< 1	2	2	Nc1ncc(-c2cnn(CCCN3CC[C@@H](O)C3)c2)c2scc(-c3ccc(NC(=O)Nc4cccc(F)c4)cc3)c12	–	–
46	13	–	CNC(=O)c1cnc(N)c2c(-c3ccc(NC(=O)Nc4cccc(C)c4)cc3)csc12	–	IC50 [11]: 1 nM
413	23	2	Cn1cc(-c2cnc(N)c3c(-c4ccc(NC(=O)Nc5cccc(C(N)=O)c5)cc4)csc23)cn1	> 10	–
4	11	1	CS(=O)(=O)CCn1cc(-c2cnc(N)c3c(-c4ccc(NC(=O)Nc5cccc(F)c5)cc4)csc23)cn1	10	–
< 30	18	3	Cn1cc(-c2cnc(N)c3c(-c4ccc(NC(=O)Nc5ccccc5F)cc4)csc23)cn1	1.1	–
12	17	3	Cn1cc(-c2cnc(N)c3c(-c4ccc(NC(=O)Nc5ccc(OC(F)(F)F)cc5)cc4)csc23)cn1	2.6	–
1	5	6	CN1CCC(n2cc(-c3cnc(N)c4c(-c5ccc(NC(=O)Nc6cccc(F)c6)cc5)csc34)cn2)C1=O (centres undefined)	0.4	–
31	8	–	Cc1cccc(NC(=O)Nc2ccc(-c3csc4c(-c5cn[nH]c5)cnc(N)c34)cc2)c1	–	–
2	1	–	C[C@@H](O)Cn1cc(-c2cnc(N)c3c(-c4ccc(NC(=O)Nc5cccc(F)c5)cc4)csc23)cn1	1.2	Vd [2]: 1.2 L/kg; clearance [3]: 5 mL/min/kg; bioavailability [4]: 42%; AUC [7]: 14600 ng·h/mL; inhibition (INH) (Cytochrome P450 3A4 [8]): < 20%; half-life [9]: 2.9 h
141	11	–	Cc1cccc(NC(=O)Nc2ccc(-c3csc4c(C#CCN(C)C)cnc(N)c34)cc2)c1	–	–
6	9	–	Cn1cc(-c2cnc(N)c3c(-c4ccc(NC(=O)Nc5cccc(F)c5)cc4)csc23)cn1	0.3	Vd [2]: 0.9 L/kg; clearance [3]: 3.33 mL/min/kg; IC50 (Cytochrome P450 3A4 [12]): 2700 nM; bioavailability [4]: 78%; AUC [7]: 44000 ng·h/mL; half-life [9]: 3.6 h; inhibition in vivo at 10 mg/kg (HT-1080): > 70%; IC50 (Cytochrome P450 3A4 [13]): 7900 nM
< 3	8	4	Nc1ncc(-c2cnn(CCN3CCCCC3)c2)c2scc(-c3ccc(NC(=O)Nc4cccc(F)c4)cc3)c12	> 10	–
2	8	2	Cc1ccccc1NC(=O)Nc1ccc(-c2csc3c(-c4cnn(C)c4)cnc(N)c23)cc1	3.5	–

From ChEMBL document CHEMBL2021801, “Thienopyridine ureas as dual inhibitors of the VEGF and Aurora kinase families” (Bioorg Med Chem Lett, 2012)
